# Columns and labels:
# [1] = test system: Raji; assay: Chemopreventive activity in human Raji cells assessed as inhibition of TPA-induced EBV-early antigen activation by measuring EBV-EA positive cells at 10 molar ratio/20 ng/ml of TPA after 48 hrs by immunofluorescence analysis; format: cell-based; parameters: scale not given: the % may be the effect or the level left; details: human gammaherpesvirus 4
# Summary of the method: (§1)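 Raji cells (EBV genome-carrying, virus non-producer; cultured in RPMI-1640 with 10% FBS) incubated 48 h at 37 °C with n-butyric acid (4 mM), TPA ([…] = 20 ng) and test compounds in DMSO. EBV-EA positive cells were detected by indirect immunofluorescence with NPC patient serum, counting ≥500 cells, triplicate. Results were expressed relative to the butyric acid+TPA control (100%). Viability was checked by Trypan blue.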
# [2] = test system: Raji; assay: Chemopreventive activity in human Raji cells assessed as inhibition of TPA-induced EBV-early antigen activation by measuring EBV-EA positive cells at 100 molar ratio/20 ng/ml of TPA after 48 hrs by immunofluorescence analysis; format: cell-based; parameters: scale not given: the % may be the effect or the level left; details: human gammaherpesvirus 4
# Summary of the method: (§2)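 Raji cells (EBV genome-carrying, Burkitt's lymphoma-derived, virus non-producer), grown in RPMI-1640 with 10% FBS. Cells were incubated 48 h at 37 °C with n-butyric acid (4 mM), TPA ([…] = 20 ng, in DMSO) and test compound in DMSO at 10–1000 mol ratio/TPA. EBV-EA-positive cells were detected by indirect immunofluorescence using NPC patient serum, with at least 500 cells counted. Triplicates were run, expressed relative to the butyrate+TPA control (100%). Viability was checked by Trypan blue.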
# [3] = Chemopreventive activity in human Raji cells assessed as molar ratio of compound required to inhibit 50% of control of inhibition of TPA-induced EBV-early antigen activation after 48 hrs by immunofluorescence analysis; format: cell-based, human gammaherpesvirus 4; summary of the method: as §1
# [4] = test system: Raji; assay: Chemopreventive activity in human Raji cells assessed as inhibition of TPA-induced EBV-early antigen activation by measuring EBV-EA positive cells at 1000 molar ratio/20 ng/ml of TPA after 48 hrs by immunofluorescence analysis relative to control; format: cell-based; parameters: scale not given: the % may be the effect or the level left; details: human gammaherpesvirus 4; summary of the method: as §2
# [5] = test system: Raji; assay: Chemopreventive activity in human Raji cells assessed as inhibition of TPA-induced EBV-early antigen activation by measuring EBV-EA positive cells at 500 molar ratio/20 ng/ml of TPA after 48 hrs by immunofluorescence analysis; format: cell-based; parameters: scale not given: the % may be the effect or the level left; details: human gammaherpesvirus 4; summary of the method: as §2
# [6] = organism: Mus musculus; assay: Inhibition of DMBA-TPA-induced carcinogenesis in mouse skin assessed as reduction of number of papilloma at 85 nmol after 8 weeks relative to control; format: functional; parameters: scale not given: the % may be the effect or the level left
# Summary of the method: (§3)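 Two-stage mouse skin model. Initiation used DMBA (390 nmol). Promotion used TPA (1.7 nmol) twice weekly, starting 1 week after initiation. Test compound (85 nmol) was given with TPA. Papilloma incidence (% of mice bearing papillomas) and average papillomas per mouse were monitored over 20 weeks against a TPA-alone control.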
# [7] = organism: Mus musculus; assay: Inhibition of DMBA-TPA-induced carcinogenesis in mouse skin assessed as reduction of number of papilloma at 85 nmol after 11 weeks relative to control; format: functional; parameters: scale not given: the % may be the effect or the level left; summary of the method: as §3
structure (smiles),measurement,setting,value
C=C(C)[C@@H]1CC[C@]2(C)[C@H](CC[C@@H]3[C@H]4[C@H](C(C)C)CC[C@]4(C(=O)NCCCCCCCNC(C)=O)CC[C@]32C)[C@@]1(C)CCC(=O)OC,Activity,[1],100%
same,Activity,[2],77.2%
same,IC50,[3],479 molar ratio
same,Activity,[4],7.1%
same,Activity,[5],54.4%
COC(=O)CC[C@]1(C)[C@H]2CC[C@@H]3[C@H]4[C@H](C(C)C)CC[C@]4(C(=O)O)CC[C@@]3(C)[C@]2(C)CC[C@H]1C(C)COC(C)=O (stereo partly drawn),Activity,[1],98.2%
same,Activity,[2],68.8%
same,IC50,[3],335 molar ratio
same,Activity,[4],0%
same,Activity,[5],33.8%
CC(=O)NCCCCCCCNC(=O)[C@]12CC[C@@H](C(C)C)[C@@H]1[C@H]1CC[C@@H]3[C@@](C)(CCC(=O)O)[C@H](C(C)COC(=O)CC(C)(C)C(=O)O)CC[C@@]3(C)[C@]1(C)CC2 (stereo partly drawn),Activity,[1],100%
same,Activity,[2],81.3%
same,IC50,[3],501 molar ratio
same,Activity,[4],11.3%
same,Activity,[5],57.2%
C=C(C)[C@@H]1CC[C@]2(C)[C@H](CC[C@@H]3[C@H]4[C@H](C(C)C)CC[C@]4(C(=O)O)CC[C@]32C)[C@@]1(C)CCC(=O)O,Activity,[1],91.6%
same,Activity,[2],65.1%
same,Activity,[6],0%
same,Activity,[7],10%
same,IC50,[3],295 molar ratio
same,Activity,[4],0%
same,Activity,[5],26.6%
C=C(C)[C@@H]1CC[C@]2(C(=O)O)CC[C@]3(C)[C@H](CC[C@@H]4[C@@]5(C)CC[C@H](OC(=O)CC(C)(C)C(=O)O)C(C)(C)[C@@H]5CC[C@]43C)[C@@H]12 [BEVIRIMAT],Activity,[2],74.2%
same,IC50,[3],396 molar ratio
same,Activity,[4],6.1%
same,Activity,[5],36.1%
C=C(C)[C@@H]1CC[C@]2(C)[C@H](CC[C@@H]3[C@H]4[C@H](C(C)C)CC[C@]4(C(=O)O)CC[C@]32C)[C@@]1(C)CCC(=O)OC,Activity,[1],94.2%
same,Activity,[2],66.9%
same,IC50,[3],311 molar ratio
same,Activity,[4],0%
same,Activity,[5],29.1%
COC(=O)CC[C@]1(C)[C@H]2CC[C@@H]3[C@H]4[C@H](C(C)C)CC[C@]4(C(=O)O)CC[C@@]3(C)[C@]2(C)CC[C@H]1C(C)CO (stereo partly drawn),Activity,[1],96.3%
same,Activity,[2],68.1%
same,Activity,[6],0%
same,Activity,[7],10%
same,IC50,[3],323 molar ratio
same,Activity,[4],0%
same,Activity,[5],31.6%
CC(=O)NCCCCCCCNC(=O)[C@]12CC[C@@H](C(C)C)[C@@H]1[C@H]1CC[C@@H]3[C@@]4(C)CCC(=O)OC(C)(C)[C@@H]4CC[C@@]3(C)[C@]1(C)CC2,Activity,[1],100%
same,Activity,[2],83.2%
same,IC50,[3],523 molar ratio
same,Activity,[4],15.3%
same,Activity,[5],61.4%
COC(=O)CC[C@]1(C)[C@H]2CC[C@@H]3[C@H]4[C@H](C(C)C)CC[C@]4(C(=O)O)CC[C@@]3(C)[C@]2(C)CC[C@H]1C(C)COC(=O)CC(C)(C)C(=O)O (stereo partly drawn),Activity,[1],100%
same,Activity,[2],71.3%
same,IC50,[3],386 molar ratio
same,Activity,[4],3.7%
same,Activity,[5],36.4%
COC(=O)CC[C@]1(C)[C@H]2CC[C@@H]3[C@H]4[C@H](C(C)C)CC[C@]4(C(=O)NCCCCCCCNC(C)=O)CC[C@@]3(C)[C@]2(C)CC[C@H]1C(C)COC(C)=O (stereo partly drawn),Activity,[1],100%
same,Activity,[2],79.4%
same,IC50,[3],490 molar ratio
same,Activity,[4],7.8%
same,Activity,[5],56%
COc1cc(/C=C/C(=O)CC(=O)/C=C/c2ccc(O)c(OC)c2)ccc1O [CURCUMIN],Activity,[1],100%
same,Activity,[2],81.7%
same,IC50,[3],341 molar ratio
same,Activity,[4],0%
same,Activity,[5],22.8%
C=C(C)[C@@H]1CC[C@]2(C)[C@H](CC[C@@H]3[C@H]4[C@H](C(C)C)CC[C@]4(C(=O)NCCCCCCCNC(C)=O)CC[C@]32C)[C@@]1(C)CCC(=O)O,Activity,[1],100%
same,Activity,[2],76.3%
same,IC50,[3],460 molar ratio
same,Activity,[4],6.7%
same,Activity,[5],50.2%
CC(=O)NCCCCCCCNC(=O)[C@]12CC[C@@H](C(C)C)[C@@H]1[C@H]1CC[C@@H]3[C@@](C)(CCC(=O)O)[C@H](C(C)CO)CC[C@@]3(C)[C@]1(C)CC2 (stereo partly drawn),Activity,[1],100%
same,Activity,[2],77.5%
same,IC50,[3],471 molar ratio
same,Activity,[4],6.6%
same,Activity,[5],52.1%
